5-HT1A blocker = blocks the human serotonin 5-HT1a receptor; CHO 5-HT1a Ga15 NFAT-bla reporter, antagonist mode; inhibition, % at 10 µM; 0.68% of 62,000 active; AID 612;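 active = inhibition above the mean of all tested compounds plus 3 SD, cut at about 43% in these data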;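 note: receptor stimulated by 5-CT agonist at 100 nM near EC80; beta-lactamase reporter measured by ratiometric fluorescence of a cleavable substrate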
S1P1 ag-PAM = agonists and agonism potentiators of human S1P1 receptor; S1P1 CRE-bla cells, forskolin, beta-lactamase FRET, potentiator mode; S1P1 agonist co-added at EC20, 2 nM; 100% = saturating reference agonist, 0% = basal; activation, % at 9.5 µM; 0.57% of 56,000 active;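 active = activation above a cutoff set at the mean activation of all tested compounds plus 3 SD, cut at about 54% in these data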;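 note: forskolin at 4 µM as EC80 and the EC20 agonist is SEW2871; 100% = SEW2871 at its EC100 plus forskolin at EC80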
Target sequence (P21453 whole entry, looked up): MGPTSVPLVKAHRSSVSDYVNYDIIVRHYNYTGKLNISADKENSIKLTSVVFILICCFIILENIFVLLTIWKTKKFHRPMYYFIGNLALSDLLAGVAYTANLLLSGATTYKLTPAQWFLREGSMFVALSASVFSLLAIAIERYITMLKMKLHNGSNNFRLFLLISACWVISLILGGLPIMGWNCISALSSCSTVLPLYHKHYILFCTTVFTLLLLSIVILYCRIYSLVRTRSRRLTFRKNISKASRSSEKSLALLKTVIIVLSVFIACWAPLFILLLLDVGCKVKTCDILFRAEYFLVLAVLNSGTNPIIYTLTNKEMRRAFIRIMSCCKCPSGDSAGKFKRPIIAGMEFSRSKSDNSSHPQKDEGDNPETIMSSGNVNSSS
HTR1E agonist = agonists of human 5-HT1E serotonin receptor; P28566; 0.69% of 65,000 active; activation, % at 6 µM; CHO 5-HT1E Ga15 NFAT-bla reporter, FRET; 0% DMSO wells, 100% control agonist wells;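 active = activation above a set limit, the screen-wide mean activation plus 3 SD, cut at about 8.5% in these data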;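 note: 100% = positive control agonist at 1 µM giving full maximal response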
S1P3 ag = agonists of human S1P3 receptor | Q99500 | 0.1% of 60,000 active | AID 373 | S1P3 NFAT-BLA reporter cells, agonism, FRET ratio; relative to 1 µM S1P, basal subtracted | activation, % at 4.5 µM;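 active = activation above the screen-wide mean plus 3 SD, cut at about 4.5% in these data, passing the limit was not always enough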
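Assay system: CHO cells stably expressing human S1P3, Gα16 and NFAT-β-lactamase reporter. Timing: overnight plating, 4 h compound 37 °C, 2 h substrate RT. Signal: β-lactamase FRET emission ratio 460/535 nm. Measure: percent activation versus median 1 µM S1P response, basal-subtracted, per plate. Repeats: primary screen single test, confirmation screen in triplicate.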
5HT1a ag = activates the human 5-HT1a serotonin receptor; P08908; CHO 5-HT1a Ga15 NFAT-bla reporter, FRET ratio; 0% basal, 100% maximal reference agonist; activation, % at 10 µM; 0.56% of 65,000 active; AID 567;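 active = activation above the screen-wide mean activation plus 3 SD, cut at about 19% in these data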;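 note: 0% = DMSO wells and 100% = 5-CT at EC100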
HTR1E antagonist = blocks the human 5-HT1E serotonin receptor. inhibition, % at 6 µM. P28566. AID 571. 0.99% of 65,000 active. CHO 5-HT1E Ga15 NFAT-bla reporter, FRET, antagonist;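 active = inhibition above a set limit, the mean inhibition across every tested compound plus 3 SD, cut at about 29% in these data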;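 note: signal is the 460 over 535 nm emission ratio of beta-lactamase substrate; 0% = agonist plus DMSO wells and 100% = wells without agonist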
* hit, by the source's call; / = no result shown. Most compounds without a hit are left out; they make up all but 3% or so of the library.

SMILES	5-HT1A blocker	S1P1 ag-PAM	HTR1E agonist	S1P3 ag	5HT1a ag	HTR1E antagonist
CN1C(=O)CC(N2CCN(c3ccc(Cl)c(Cl)c3)CC2)C1=O (stereo not given)	/	-1	0	-5	4	40*
COc1cccc(N2CCN(c3ncnc4c3[nH]c3ccccc34)CC2C)c1 (stereo not given)	/	127	0	-4	4	91*
C/C(=C1\SC(N2CCOCC2)=NC1=O)c1ccc(C)cc1	-2	26	0	0	6	3
Brc1ccc(C2=Nn3c(nnc3-c3n[nH]c4c3CCC4)SC2)cc1	30	-49	0	2	-1	57*
COc1ccc(C(=O)COC(=O)CCN=C2NS(=O)(=O)c3ccccc32)cc1OC	3	-12	20*	-1	0	14
COc1ccccc1N1CCN(CCc2n[nH]c(=S)n2-c2ccccc2)CC1	69*	-8	30*	-2	2	3
CCCCc1ccc(Nc2nc(CCC)cc(=O)[nH]2)cc1	45*	7	0	-2	-2	6
Cc1ccc(-c2nnc3n2N=C(c2ccccc2Br)CS3)cc1	14	29	0	-1	-1	32*
COc1ccc(S(=O)(=O)N2CCCCC2)cc1C(C)C	10	13	34*	0	0	5
CCOc1ccc(C2CC(c3ccc(Br)cc3)Nc3nc(N)nn32)cc1 (stereo not given)	0	1	-1	-2	0	4
c1cnn(-c2nc(N3CCOCC3)nc(N3CCOCC3)n2)c1	15	0	0	-2	-1	-39
O=C1c2ccccc2C(O)(Cc2ccccc2)N1c1ccc2c(c1)OCO2 (stereo not given)	15	-7	-1	-1	0	5
CCOC(=O)C(NC(C)=O)(Nc1ccc(S(=O)(=O)Nc2nccs2)cc1)C(F)(F)F (stereo not given)	10	13	-1	0	0	3
CC(=O)C1=C(O)C(=O)N(CCN2CCOCC2)C1c1ccccc1 (stereo not given)	12	4	9.3*	0	-2	16
CCOC(=O)N1CCN(c2nc3ccccc3nc2C(C#N)S(=O)(=O)c2ccc(C)cc2)CC1 (stereo not given)	3	9	0	-1	0	13
COc1ccc(-c2nnc3n2N=C(c2ccccc2)CS3)cc1OC	9	-19	0	-1	-2	12
CC1Oc2ccccc2N(CC(=O)N2CCCc3ccccc32)C1=O (stereo not given)	14	4	1	-1	41*	3
CN(C)C(=O)CSc1cccc2cccnc12	33	38	0	-1	1	39*
N#Cc1cn(-c2ccccc2)nc1-c1ccccc1	29	10	-1	-1	-3	34*
CCOCCCNC(=O)C(NC(=O)C1CCC(=O)N1)c1ccc(C)cc1 (stereo not given)	-4	/	1	/	0	-8
CCSc1nc2cc(C(=O)OC)ccc2c(=O)n1CC	2	/	0	0	-1	-8
c1ccc(-c2cccc(-c3ccccn3)n2)nc1	59*	-5	-2	-2	-2	45*
CC(=O)C(C(C)=O)C(NC(=O)c1cccnc1)(C(F)(F)F)C(F)(F)F	-1	-2	0	0	-5	3
CN(C)c1ccc(-c2nn3c(-c4ccccc4Cl)nnc3s2)cc1	45*	-53	2	-1	3	75*
O=c1c2ccccc2nc(SCc2cn3ccsc3n2)n1-c1ccc(F)cc1	19	-21	0	0	6	37*
CCOc1nc(C)ccc1-c1noc(-c2ccncc2)n1	-12	56*	0	1	0	8
Cc1cccc2cc(CN(Cc3nnnn3C3CCCC3)C3CCCCC3)c(=O)[nH]c12	-2	-14	1	0	0	33*
O=C(NC1CCCc2ccccc21)C1CCN(S(=O)(=O)c2cccc3nsnc23)CC1 (stereo not given)	3	1	0	0	-1	-8
COC(=O)c1cc2ccsc2n1CC(=O)Nc1cc(Cl)ccc1OC	52*	31	-1	-1	-2	7
N#Cc1sc2nc3c(c(-c4ccco4)c2c1N)CCCC3	-20	-71	1	-1	-2	31*

Source: PubChem BioAssay (The Scripps Research Institute Molecular Screening Center)
